Target: T1, Glucocorticoid receptor (Homo sapiens) (UniProt P04150)
T1 sequence (whole entry): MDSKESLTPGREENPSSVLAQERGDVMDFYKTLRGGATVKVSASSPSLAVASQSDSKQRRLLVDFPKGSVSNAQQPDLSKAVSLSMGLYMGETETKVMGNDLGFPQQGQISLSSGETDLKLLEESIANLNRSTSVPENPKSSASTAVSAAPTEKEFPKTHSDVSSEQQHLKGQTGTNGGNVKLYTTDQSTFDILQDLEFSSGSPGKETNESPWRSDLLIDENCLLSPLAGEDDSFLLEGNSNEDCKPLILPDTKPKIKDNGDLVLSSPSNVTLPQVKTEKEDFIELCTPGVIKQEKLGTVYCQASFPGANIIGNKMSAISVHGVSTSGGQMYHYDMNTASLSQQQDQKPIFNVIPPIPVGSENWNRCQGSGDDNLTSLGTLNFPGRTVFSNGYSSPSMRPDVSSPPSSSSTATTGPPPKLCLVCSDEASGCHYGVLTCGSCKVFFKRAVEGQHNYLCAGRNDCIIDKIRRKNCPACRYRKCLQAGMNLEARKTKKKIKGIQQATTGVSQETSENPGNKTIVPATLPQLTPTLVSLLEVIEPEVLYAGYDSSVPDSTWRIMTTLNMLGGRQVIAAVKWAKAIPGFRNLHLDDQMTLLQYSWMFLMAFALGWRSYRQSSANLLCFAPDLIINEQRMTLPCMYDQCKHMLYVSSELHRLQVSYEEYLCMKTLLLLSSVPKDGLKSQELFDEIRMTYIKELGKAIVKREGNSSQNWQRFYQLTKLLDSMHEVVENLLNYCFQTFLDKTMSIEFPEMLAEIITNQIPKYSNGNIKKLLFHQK
Experiment: Agonist activity at glucocorticoid receptor in human HepG2 cells assessed as induction of tyrosine amino transferase activity measured after 20 hrs
Format: cell-based
Settings: in the assay text read “primary hepatocytes” for “HepG2 cells”
In short: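 HepG2 cells in charcoal-stripped FBS RPMI, 25,000 cells/well, 24 h; assay media with 10 µM forskolin. 30 min pre-incubation in 0.1% DMSO, then compound (8-point half-log, 10 µM to 0.003 µM final) for 20 h at 37°C. TAT in lysate with tyrosine, alpha-ketoglutarate and pyridoxal phosphate, 2 h at 37°C, KOH stop, A340. EC50 from 4-parameter fit of % activation of basal TAT.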

SMILES: Cn1cc(S(=O)(=O)N2CCC3=Cc4c(cnn4-c4ccc(F)cc4)C[C@]3(C(=O)c3cc(C(F)(F)F)ccn3)C2)cn1 [RELACORILANT]
- Emax: 0%

From ChEMBL document CHEMBL4049426, “Identification of the Clinical Candidate (R)-(1-(4-Fluorophenyl)-6-((1-methyl-1H-pyrazol-4-yl)sulfonyl)-4,4a,5,6,7,8-hexahydro-1H-pyrazolo[3,4-g]isoquinolin-4a-yl)(4-(trifluoromethyl)pyridin-2-yl)methanone (CORT125134): A Selective Glucocorticoid Receptor (GR) Antagonist” (J Med Chem, 2017)
